Experimental data gathered from unrelated publications.
Lines come from different studies, so protocols differ.
HTR1B: 5-hydroxytryptamine receptor 1B (HTR1B, Homo sapiens, UniProt P28222)
Calcitonin-gene-related peptide receptor, CALCRL/RAMP1: Calcitonin-gene-related peptide receptor, CALCRL/RAMP1 (Homo sapiens, UniProt O60894+Q16602)
CDK7 with cyclin H: Cyclin-dependent kinase 7, with cyclin H (CDK7, Homo sapiens, UniProt P50613)

COc1cc(NC(C)=O)c(Cl)cc1C(=O)Nc1nccs1 — inhibition (HTR1B; ligand displacement, radioligand; 10 µM): -0.8%
Cc1ccc(CNC(=O)[C@H](CCc2ccccc2)NC(=O)[C@H](CCc2ccccc2)NC(=O)[C@H](CCc2ccccc2)NC(=O)c2cnc(C)cn2)cc1 — inhibition (Calpain-1 catalytic subunit (CAPN1, Homo sapiens, UniProt P07384); enzyme activity, inhibitor; 100 µM): -9%
CS(=O)(=O)Nc1cccc(-c2csc(NC(=O)CSc3nc4nccnc4c(=O)n3CCc3ccccc3)n2)c1 — inhibition (Phosphatidylinositol 4-phosphate 5-kinase type-1 beta (PIP5K1B, Homo sapiens, UniProt O14986); enzyme activity, inhibitor; 10 µM): 3%
CN(C)C1CCN(CC#Cc2nn(C3CCCC3)c3nc(NCc4ccccc4)ncc23)C1 (stereo not shown) — inhibition (Tyrosine-protein kinase SYK (SYK, Homo sapiens, UniProt P43405); enzyme activity, inhibitor, FRET; 1 µM): 0%
O=C(c1ccc(Cl)cc1)N(Cc1ccccc1)C1CCCCC1 — inhibition (Calcitonin-gene-related peptide receptor, CALCRL/RAMP1; cell-free assay; 10 µM): -20.2%
Oc1ccc(/C=C/c2cc(O)cc(O)c2)cc1 — inhibition (CDK7 with cyclin H; enzyme activity, inhibitor, ADP detection; 10 µM): 40%
CCCNc1nc2ccccc2n1Cc1ccc(Cl)cc1 — inhibition (HTR1B; ligand displacement, radioligand; 10 µM): -13.2%
O=C(/C=C/C=C/c1ccc2c(c1)OCO2)N1CCCCC1 — inhibition (CDK7 with cyclin H; enzyme activity, inhibitor, ADP detection; 10 µM): 39.4%
Cc1ccc(S(=O)(=O)N[C@@H](CC(=O)NC(C)(C)C)C(=O)NCc2ccccc2)cc1 — inhibition (Proteasome component C5/PSMB8 (Homo sapiens, UniProt P20618+P28062); enzyme activity, inhibitor; 100 µM): ≤ 50%
Oc1cccc(Nc2nc(-c3ccc(F)cc3F)cs2)c1 — inhibition (Calcitonin-gene-related peptide receptor, CALCRL/RAMP1; cell-free assay; 10 µM): 3%
Nc1nccc(-c2c[nH]c3ccc(Br)cc23)n1 — inhibition (CDK7 with cyclin H; enzyme activity, inhibitor, ADP detection; 10 µM): -32%
CCN(CC)c1ccc(C2Nc3ccc(C(=O)c4ccccc4)cc3NC3=C2C(=O)CC(C)(C)C3)cc1 (stereo not shown) — inhibition (HTR1B; ligand displacement, radioligand; 10 µM): 6%
COc1c(C(=O)/C=C(\O)c2ccccc2)ccc2occc12 — inhibition (CDK7 with cyclin H; enzyme activity, inhibitor, ADP detection; 10 µM): -26%
CC(=O)c1nn(CC(=O)N2C[C@H](F)C[C@H]2C(=O)Nc2cccc(Br)n2)c2ccc(-c3cnc(C)nc3)cc12 — inhibition (Prothrombin (F2, Homo sapiens, UniProt P00734); enzyme activity, inhibitor; 10 µM): 1.2%
CO[C@H]1/C=C/O[C@@]2(C)Oc3c(C)c(O)c4c(O)c(c(/C=N/N5CCN(C)CC5)c(O)c4c3C2=O)NC(=O)/C(C)=C\C=C\[C@H](C)[C@H](O)[C@@H](C)[C@@H](O)[C@@H](C)[C@H](OC(C)=O)[C@@H]1C — inhibition (CDK7 with cyclin H; enzyme activity, inhibitor, ADP detection; 10 µM): 23.1%
CCN(CC)c1ccc(C2=NNC(=O)CC2C)cc1[N+](=O)[O-] (stereo not shown) — inhibition (3',5'-cyclic-AMP phosphodiesterase 4D (PDE4D, Homo sapiens, UniProt Q08499); enzyme activity, inhibitor; 0.1 µM): 20%
